Legend:
Format in all cases: functional
[1] = system: Staphylococcus epidermidis; assay: Antibacterial activity against methicillin-susceptible Staphylococcus epidermidis assessed as percent cumulative susceptible isolates at minimum inhibitory concentration of 8 ug/ml by CLSI broth microdilution method; parameters: scale not given: the % may be the effect or the level left
[2] = system: Staphylococcus epidermidis; assay: Antibacterial activity against methicillin-resistant Staphylococcus epidermidis assessed as percent cumulative susceptible isolates at minimum inhibitory concentration of 4 ug/ml by CLSI broth microdilution method; parameters: scale not given: the % may be the effect or the level left
[3] = system: Streptococcus pneumoniae; assay: Antibacterial activity against Streptococcus pneumoniae assessed as percent cumulative susceptible isolates at minimum inhibitory concentration of 1 ug/ml by CLSI broth microdilution method; parameters: scale not given: the % may be the effect or the level left
[4] = system: Streptococcus pneumoniae; assay: Antibacterial activity against Streptococcus pneumoniae assessed as percent cumulative susceptible isolates at minimum inhibitory concentration of 2 ug/ml by CLSI broth microdilution method; parameters: scale not given: the % may be the effect or the level left
[5] = system: Streptococcus pneumoniae; assay: Antibacterial activity against penicillin-resistant Streptococcus pneumoniae assessed as percent cumulative susceptible isolates at minimum inhibitory concentration of 1 ug/ml by CLSI broth microdilution method; parameters: scale not given: the % may be the effect or the level left
[6] = system: Stenotrophomonas maltophilia; assay: Antibacterial activity against Stenotrophomonas maltophilia assessed as percent cumulative susceptible isolates at minimum inhibitory concentration of 0.5 ug/ml by CLSI broth microdilution method; parameters: scale not given: the % may be the effect or the level left
[7] = system: Staphylococcus aureus; assay: Antibacterial activity against methicillin-resistant Staphylococcus aureus assessed as percent cumulative susceptible isolates at minimum inhibitory concentration of 8 ug/ml by CLSI broth microdilution method; parameters: scale not given: the % may be the effect or the level left
[8] = system: Enterococcus faecium; assay: Antibacterial activity against Enterococcus faecium assessed as percent cumulative susceptible isolates at minimum inhibitory concentration of 1 ug/ml by CLSI broth microdilution method; parameters: scale not given: the % may be the effect or the level left
[9] = system: Escherichia coli; assay: Antibacterial activity against Escherichia coli assessed as percent cumulative susceptible isolates at minimum inhibitory concentration of 8 ug/ml by CLSI broth microdilution method; parameters: scale not given: the % may be the effect or the level left
[10] = system: Staphylococcus epidermidis; assay: Antibacterial activity against methicillin-resistant Staphylococcus epidermidis assessed as percent cumulative susceptible isolates at minimum inhibitory concentration of […] by CLSI broth microdilution method; parameters: scale not given: the % may be the effect or the level left
[11] = system: Streptococcus pneumoniae; assay: Antibacterial activity against Streptococcus pneumoniae assessed as percent cumulative susceptible isolates at minimum inhibitory concentration of […] by CLSI broth microdilution method; parameters: scale not given: the % may be the effect or the level left
[12] = system: Enterococcus faecalis; assay: Antibacterial activity against Enterococcus faecalis assessed as percent cumulative susceptible isolates at minimum inhibitory concentration of 0.03 ug/ml by CLSI broth microdilution method; parameters: scale not given: the % may be the effect or the level left
[13] = system: Stenotrophomonas maltophilia; assay: Antibacterial activity against Stenotrophomonas maltophilia assessed as percent cumulative susceptible isolates at minimum inhibitory concentration of […] by CLSI broth microdilution method; parameters: scale not given: the % may be the effect or the level left
[14] = system: Stenotrophomonas maltophilia; assay: Antibacterial activity against Stenotrophomonas maltophilia assessed as percent cumulative susceptible isolates at minimum inhibitory concentration of 32 ug/ml by CLSI broth microdilution method; parameters: scale not given: the % may be the effect or the level left
[15] = system: Stenotrophomonas maltophilia; assay: Antibacterial activity against Stenotrophomonas maltophilia by CLSI M7-A7 broth microdilution method
[16] = Ratio of fAUC (0 to 24 hrs) in in vitro PK/PD model at 750 mg to MIC for Staphylococcus aureus
[17] = Ratio of fAUC (0 to 24 hrs) in in vitro PK/PD model at 750 mg to MIC for Staphylococcus epidermidis
[18] = system: Staphylococcus aureus; assay: Antibacterial activity against methicillin-resistant Staphylococcus aureus assessed as percent cumulative susceptible isolates at minimum inhibitory concentration of 2 ug/ml by CLSI broth microdilution method; parameters: scale not given: the % may be the effect or the level left
[19] = system: Enterococcus faecium; assay: Antibacterial activity against Enterococcus faecium assessed as percent cumulative susceptible isolates at minimum inhibitory concentration of […] by CLSI broth microdilution method; parameters: scale not given: the % may be the effect or the level left
[20] = system: Enterococcus faecium; assay: Antibacterial activity against Enterococcus faecium assessed as percent cumulative susceptible isolates at minimum inhibitory concentration of 8 ug/ml by CLSI broth microdilution method; parameters: scale not given: the % may be the effect or the level left
[21] = system: Enterococcus faecium; assay: Antibacterial activity against Enterococcus faecium assessed as percent cumulative susceptible isolates at minimum inhibitory concentration of 128 ug/ml by CLSI broth microdilution method; parameters: scale not given: the % may be the effect or the level left
[22] = system: Escherichia coli; assay: Antibacterial activity against Escherichia coli assessed as percent cumulative susceptible isolates at minimum inhibitory concentration of 256 ug/ml by CLSI broth microdilution method; parameters: scale not given: the % may be the effect or the level left
[23] = system: Klebsiella oxytoca; assay: Antibacterial activity against Klebsiella oxytoca assessed as percent cumulative susceptible isolates at minimum inhibitory concentration of 0.5 ug/ml by CLSI broth microdilution method; parameters: scale not given: the % may be the effect or the level left
Summary of the method: (§1)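 Clinical isolates tested by CLSI broth microdilution using 96-well panels of doubling drug dilutions in cation-adjusted Mueller-Hinton broth with 5% lysed horse blood. MIC was read from these panels. Panel quality control used CLSI ATCC strains, including S. pneumoniae 49619, S. aureus 29213, E. faecalis 29212 and E. coli 25922. Cumulative percentages of isolates were tabulated at each MIC.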

[24] = system: Enterobacter cloacae; assay: Antibacterial activity against Enterobacter cloacae assessed as percent cumulative susceptible isolates at minimum inhibitory concentration of 0.5 ug/ml by CLSI broth microdilution method; parameters: scale not given: the % may be the effect or the level left
[25] = system: Staphylococcus aureus; assay: Antibacterial activity against Levofloxacin-susceptible Staphylococcus aureus assessed as percent cumulative susceptible isolates at minimum inhibitory concentration of 0.03 ug/ml by CLSI broth microdilution method; parameters: scale not given: the % may be the effect or the level left
[26] = system: Staphylococcus aureus; assay: Antibacterial activity against non-levofloxacin susceptible Staphylococcus aureus assessed as percent cumulative susceptible isolates at minimum inhibitory concentration of 1 ug/ml by CLSI broth microdilution method; parameters: scale not given: the % may be the effect or the level left
[27] = system: Staphylococcus aureus; assay: Antibacterial activity against non-levofloxacin susceptible Staphylococcus aureus assessed as percent cumulative susceptible isolates at minimum inhibitory concentration of 2 ug/ml by CLSI broth microdilution method; parameters: scale not given: the % may be the effect or the level left
[28] = system: Staphylococcus aureus; assay: Antibacterial activity against non-levofloxacin susceptible Staphylococcus aureus assessed as percent cumulative susceptible isolates at minimum inhibitory concentration of 4 ug/ml by CLSI broth microdilution method; parameters: scale not given: the % may be the effect or the level left
[29] = system: Staphylococcus aureus; assay: Antibacterial activity against community-associated methicillin-resistant Staphylococcus aureus assessed as percent cumulative susceptible isolates at minimum inhibitory concentration of […] by CLSI broth microdilution method; parameters: scale not given: the % may be the effect or the level left
[30] = system: Staphylococcus aureus; assay: Antibacterial activity against hospital-associated methicillin-resistant Staphylococcus aureus assessed as percent cumulative susceptible isolates at minimum inhibitory concentration of […] by CLSI broth microdilution method; parameters: scale not given: the % may be the effect or the level left
[31] = system: Staphylococcus aureus; assay: Antibacterial activity against hospital-associated methicillin-resistant Staphylococcus aureus assessed as percent cumulative susceptible isolates at minimum inhibitory concentration of 1 ug/ml by CLSI broth microdilution method; parameters: scale not given: the % may be the effect or the level left; summary of the method: as §1
[32] = system: Staphylococcus epidermidis; assay: Antibacterial activity against methicillin-susceptible Staphylococcus epidermidis assessed as percent cumulative susceptible isolates at minimum inhibitory concentration of 0.03 ug/ml by CLSI broth microdilution method; parameters: scale not given: the % may be the effect or the level left
[33] = system: Staphylococcus epidermidis; assay: Antibacterial activity against methicillin-susceptible Staphylococcus epidermidis assessed as percent cumulative susceptible isolates at minimum inhibitory concentration of 1 ug/ml by CLSI broth microdilution method; parameters: scale not given: the % may be the effect or the level left

## C[C@H]1COc2c(N3CCN(C)CC3)c(F)cc3c(=O)c(C(=O)O)cn1c23.C[C@H]1COc2c(N3CCN(C)CC3)c(F)cc3c(=O)c(C(=O)O)cn1c23.O [LEVOFLOXACIN]
[1]
  Activity: 76.7%
[2]
  Activity: 11.1%
[3]
  Activity: 96.3%
[4]
  Activity: 99.4%
[5]
  Activity: 90.6%
[6]
  Activity: 7.7%
[7]
  Activity: 22.8%
[8]
  Activity: 10.5%
[9]
  Activity: 78.5%

## COc1c(N2C[C@@H](C)C[C@H](N)C2)ccc2c(=O)c(C(=O)O)cn(C3CC3)c12 [NEMONOXACIN]
[10]
  Activity: 33.3%
[11]
  Activity: 91%
[12]
  Activity: 2.5%
[13]
  Activity: 3.8%
[14]
  Activity: 92.3%
[15]
  MIC90: ≥ 4 µg/mL
[16]
  RatioAUC/MIC: 393
[17]
  RatioAUC/MIC: 98
[18]
  Activity: 37.8%
[19]
  Activity: 28.9%
[20]
  Activity: 44.7%
[21]
  Activity: 100%
[22]
  Activity: 99.7%
[23]
  Activity: 96.9%
[24]
  Activity: 90.3%
[25]
  Activity: 78.3%
[26]
  Activity: 30.6%
[27]
  Activity: 36.1%
[28]
  Activity: 67.3%
[29]
  Activity: 16%
[30]
  Activity: 2%
[31]
  Activity: 18.2%
[32]
  Activity: 53.5%
[33]
  Activity: 95.3%

Source: ChEMBL document CHEMBL1671676, “In vitro activity of nemonoxacin, a novel nonfluorinated quinolone, against 2,440 clinical isolates” (2009)
